# Where two headings read alike, the source gives them in different places.
# Legend:
# [1] = cited from earlier work
# [2] = tested on: TMPRSS2; settings: cited from earlier work
# [3] = Solubility / Biopharmaceutics Classification System class; type: physicochemical; settings: inferred from solubility and structure-suggested poor permeability
# [4] = cited from earlier work; remark: listed apart in the source
# [5] = Phase I safety and tolerability assessment; type: in vivo, human; settings: for safety and tolerability: multiple administration, healthy adults
# Summary of the method: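 Healthy Japanese men took 600 mg orally four times daily on day 1 and days 3–9. Monitoring throughout covered symptoms, physical examination, and supine blood pressure and pulse. It also covered temperature, oxygen saturation, weight, hematology, biochemistry, coagulation and spot urinalysis. ECGs were 12-lead plus monitor, and adverse events were recorded.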
# [6] = cited from earlier work; remark: listed apart in the source
# [7] = tested on: SARS‐CoV‐2 infection of a cell line derived from human airway epithelial cells (Calu‐3); settings: cited from earlier work
# [8] = in vivo
# [9] = Population PK; design: species or system human; settings: for Food effect against fasted on KA: covariate multiplier
# Summary of the method: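 Plasma GBPA came from 14 multiple-dose subjects (372 points) and 10 earlier single-dose fasted subjects (47 points). Modelling used NONMEM with FOCE and interaction. Doses were converted to GBPA equivalents by molecular-weight ratio. One- and two-compartment models with first-order absorption and linear elimination were tested, with additive, proportional or combined residual error. Between-subject variability and interoccasion variability were log-normal, and food condition was tested as a covariate.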
# [10] = type: in vivo, human; settings: for AUC(0-t) / Tmax / half-life / Cmax: male, human, plasma, 600 mg; for AUC(0-t) / Tmax / half-life: oral; for AUC(0-t): AUC4h; for Cmax: po, 600 mg camostat mesylate oral
# Summary of the method: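 Night doses were fasted. Cohort 1 took daytime doses after a meal, except a fasted day-1 morning dose. Cohort 2 dosed 30 min premeal on day 1, then 1 h premeal. Plasma GBPA was measured by LC-MS/MS and analysed noncompartmentally. Food ratios came from a mixed-effects model on ln Cmax and AUC24h.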
# [11] = tested on: SARS‐Cov‐2 infection; settings: read-out: EC50 value of GBPA that inhibited SARS-CoV-2 infection; cited from earlier work
# [12] = Cohort 2, Day 1, 30 min before a meal
# [13] = Cohort 2, Day 3, 1 h before a meal
# [14] = Cohort 2, Day 9, 1 h before a meal
# [15] = Cohort 1, Day 1, Fasted, mean (SD)
# [16] = Cohort 1, Day 3, Fed, mean (SD)
# [17] = Cohort 1, Day 9, Fed, mean (SD)
# [18] = Cohort 2, Day 1, 30 min before a meal, mean (SD)
# [19] = Cohort 2, Day 3, 1 h before a meal, mean (SD)
# [20] = Cohort 2, Day 9, 1 h before a meal, mean (SD)
structure (smiles),measurement,setting,value
"CN(C)C(=O)COC(=O)Cc1ccc(OC(=O)c2ccc(NC(=N)N)cc2)cc1.CS(=O)(=O)O [camostat mesylate, dimethylcarbamoylmethyl 4‐(4‐guanidinobenzoyloxy)phenylacetate monomethanesulfonate]",solubility,[1],soluble
same,TMPRSS2 inhibition,[2],inhibited
same,Biopharmaceutics Classification System class,[3],class 3
same,presence in plasma after oral administration,[4],not detectable
same,"findings in safety laboratory values, vital signs, or ECG parameters",[5]; 600 mg q.i.d.,no clinically significant findings
same,serious adverse events or deaths,[5]; 600 mg q.i.d.,no serious adverse events or deaths
same,safety and tolerability,[5]; 600 mg q.i.d.,no safety concerns were raised
same,safety and tolerability,"[5]; 600 mg q.i.d., listed as Camostat mesylate",safe and tolerated
same,QTcF change from baseline,[5]; all subjects,≤ 60 ms
same,QTcF interval,"[5]; any postbaseline visit, all subjects",≤ 480 ms
same,half-life in human plasma,[6],≤ 1 min
same,SARS-CoV-2 infection of Calu-3 cells,[7],prevented
same,human equivalent dose converted from the dog NOAEL,[8],3333 mg
"N=C(N)Nc1ccc(C(=O)Oc2ccc(CC(=O)O)cc2)cc1 [GBPA, 4‐(4‐guanidinobenzoyloxy)phenylacetic acid]",Food effect against fasted on KA,"[9]; 30 min before a meal, FIXED",1.0 FIXED
same,Food effect against fasted on KA,"[9]; 1 h before a meal, FIXED",1.0 FIXED
same,Food effect against fasted on KA,[9]; Fed,0.0807
same,Absorption rate constant (KA),[9]; PopPK fixed effect estimate,5.91 h⁻¹
same,Lag time,[9]; PopPK fixed effect estimate,0.319 h
same,IOV on FA,[9]; interoccasion variability,35.8 % CV
same,IOV on KA,[9]; interoccasion variability,105 % CV
same,Proportional residual error,[9]; intra-subject variability,0.39 % CV
same,Vd/F,"[9]; male, human, plasma, oral",904 L
same,clearance,"[9]; male, human, plasma, oral",11300 mL/min
same,exposure of GBPA compared with the fasted state,[10]; 1 h before a meal,no significant difference
same,"AUC4h against fasted, geometric mean ratio (95% confidence interval)","[10]; Cohort 1, Day 3, Fed","0.31 (0.23, 0.43)"
same,"Cmax against fasted, geometric mean ratio (95% confidence interval)","[10]; Cohort 1, Day 3, Fed","0.28 (0.18, 0.42)"
same,"AUC4h against fasted, geometric mean ratio (95% confidence interval)","[10]; Cohort 1, Day 9, Fed","0.30 (0.21, 0.43)"
same,"Cmax against fasted, geometric mean ratio (95% confidence interval)","[10]; Cohort 1, Day 9, Fed","0.27 (0.17, 0.42)"
same,"AUC4h against fasted, geometric mean ratio (95% confidence interval)",[10]; [12],"0.43 (0.29, 0.64)"
same,"Cmax against fasted, geometric mean ratio (95% confidence interval)",[10]; [12],"0.50 (0.31, 0.86)"
same,"AUC4h against fasted, geometric mean ratio (95% confidence interval)",[10]; [13],"0.53 (0.31, 0.91)"
same,"Cmax against fasted, geometric mean ratio (95% confidence interval)",[10]; [13],"0.57 (0.30, 1.08)"
same,"AUC4h against fasted, geometric mean ratio (95% confidence interval)",[10]; [14],"0.79 (0.46, 1.37)"
same,"Cmax against fasted, geometric mean ratio (95% confidence interval)",[10]; [14],"0.95 (0.51, 1.75)"
same,Cmax and AUC relative to values under fasted conditions,[10]; administered after a meal and at 30 min before a meal,not more than 50%
same,exposure of GBPA compared with the fasted state,[10]; after a meal and 30 min before a meal,significantly lower
same,AUC(0-t),[10]; [15],683 ng·h/mL
same,AUC(0-t),[10]; [16],206 ng·h/mL
same,AUC(0-t),[10]; [17],194 ng·h/mL
same,AUC(0-t),[10]; [18],227 ng·h/mL
same,AUC(0-t),[10]; [19],366 ng·h/mL
same,AUC(0-t),[10]; [20],556 ng·h/mL
same,Tmax,"[10]; Tmax, Cohort 1, Day 1, Fasted, median (range)",1 h
same,Tmax,"[10]; Tmax, Cohort 1, Day 3, Fed, median (range)",2 h
same,Tmax,"[10]; Tmax, Cohort 1, Day 9, Fed, median (range)",2 h
same,Tmax,"[10]; Tmax, Cohort 2, Day 1, 30 min before a meal, median (range)",1 h
same,Tmax,"[10]; Tmax, Cohort 2, Day 3, 1 h before a meal, median (range)",1 h
same,Tmax,"[10]; Tmax, Cohort 2, Day 9, 1 h before a meal, median (range)",1 h
same,half-life,"[10]; half-life, plasma GBPA elimination",< 2 h
same,Tmax,"[10]; median Tmax, fasted conditions, 30 min before a meal, and 1 h before a meal",1 h
same,Tmax,"[10]; median Tmax, fed conditions",2 h
same,half-life,"[10]; t1/2, Cohort 1, Day 1, Fasted, mean (SD), n = 6",1.58 h
same,half-life,"[10]; t1/2, Cohort 1, Day 3, Fed, mean, n = 2",1.33 h
same,half-life,"[10]; t1/2, Cohort 1, Day 9, Fed, mean (SD), n = 3",1.16 h
same,half-life,"[10]; t1/2, Cohort 2, Day 1, 30 min before a meal, mean (SD)",1.35 h
same,half-life,"[10]; t1/2, Cohort 2, Day 3, 1 h before a meal, mean (SD), n = 6",1.05 h
same,half-life,"[10]; t1/2, Cohort 2, Day 9, 1 h before a meal, mean (SD)",0.962 h
same,Cmax,[10]; [15],371 ng/mL
same,Cmax,[10]; [16],95.8 ng/mL
same,Cmax,[10]; [17],93.5 ng/mL
same,Cmax,[10]; [18],177 ng/mL
same,Cmax,[10]; [19],218 ng/mL
same,Cmax,[10]; [20],367 ng/mL
same,EC50,[11],0.178 µM
